Common to all, as to format: functional
Assay [1] concerns Mus musculus. Nature of the assay: Percent change in the plasma glucose concentration of drug-treated db/db mice (4-6 mice, perorally) relative to vehicle at the dose 5 mg/kg. The conditions noted are these: route oral. Summed up:
(§1)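 Oral dosing of db/db mice once daily for 3 days, fed ad libitum. On day 4, food was withdrawn and a fourth dose given, then mice were fasted. After 4 h, mice were anesthetized with halothane and decapitated, and blood was collected into fluoride tubes. Plasma glucose was measured on an autoanalyzer and reported as mean ± SE percent change versus vehicle controls. […]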

Assay [2] concerns Mus musculus. Nature of the assay: Percent change in the plasma glucose concentration of drug -treated db/db mice (4-6 mice, perorally) relative to vehicle at the dose 120 mg/kg. The conditions noted are these: route oral. Summed up: as §1
Assay [3] is filed under the species Mus musculus. The experiment in a line: Percent change in the plasma glucose concentration of drug -treated db/db mice ([…], perorally) relative to vehicle (dose not specified).
Assay [4] has as its system Mus musculus. Nature of the assay: Percent change in the plasma glucose concentration of drug-treated db/db mice ([…], perorally) relative to vehicle at the dose 20 mg/kg. The settings on record: route oral. The method in brief: as §1
In assay [5] the test system is Mus musculus. Nature of the assay: Percent change in the plasma glucose concentration of drug -treated db/db mice ([…], perorally) relative to vehicle at the dose 2 mg/kg. The conditions noted are these: route oral.
Assay [6] deals with Mus musculus. The experiment in a line: Percent change in the plasma glucose concentration of drug -treated db/db mice ([…], perorally) relative to vehicle at the dose 100 mg/kg. The conditions noted are these: route oral.
Assay [7] has as its system Mus musculus. Nature of the assay: Percent change in the plasma glucose concentration of drug -treated db/db mice ([…], perorally) relative to vehicle at the dose 0.5 mg/kg. The settings on record: route oral. The method in brief:
as §1

Assay [8] concerns Mus musculus. The experiment in a line: Percent change in the plasma glucose concentration of drug -treated db/db mice (4-6 mice, perorally) relative to vehicle at the dose mg/kg. The method in brief: as §1
Assay [9] concerns Mus musculus. Nature of the assay: Concentration required to cause significant reduction in plasma glucose when administered orally in mice. The conditions noted are these: po.

Structures are written as SMILES.

Our source for the Change and ED50 values is ChEMBL document CHEMBL1129425, “New potent antihyperglycemic agents in db/db mice: synthesis and structure-activity relationship studies of (4-substituted benzyl) (trifluoromethyl)pyrazoles and -pyrazolones” (1996).

Turning to `CCNc1ccc(Cc2c(C(F)(F)F)n[nH]c2O)cc1`, the Change is reported as -11% in the assay on Mus musculus [1] and -61% in the assay on Mus musculus [2].

As for `COc1ccc(Cc2c(C(F)(F)F)n[nH]c2O)cc1`, in the assay on Mus musculus [1], the Change is -22%.

For the compound `CSc1ccc(Cc2c(C(F)(F)F)[nH]n(C)c2=O)cc1`, the Change is on record as -40% in the assay filed under Mus musculus [3] and -11% with Mus musculus [1].

For `CCSc1ccc(Cc2c(C(F)(F)F)n[nH]c2O)cc1`, the Change in the assay on Mus musculus [1] is -25%; with Mus musculus [4], -38%; with Mus musculus [5] it was -23%.

On to `Oc1[nH]nc(C(F)(F)F)c1Cc1ccccc1`, for which, in the assay with Mus musculus [6], the Change was -33%.

As for `Cc1ccc(Cc2c(C(F)(F)F)n[nH]c2O)cc1`, the Change in the assay with Mus musculus [4] is given as -36%.

Take `CCc1ccc(Cc2c(C(F)(F)F)n[nH]c2O)cc1`: the Change in the assay with Mus musculus [1] was -39%; in the assay with Mus musculus [5], -28%; in the assay on Mus musculus [7], -11%.

As to `CCCCCCc1ccc(Cc2c(C(F)(F)F)n[nH]c2O)cc1`, in the assay with Mus musculus [4], the Change is listed as 5%.

As to `CCCCSc1ccc(Cc2c(C(F)(F)F)n[nH]c2O)cc1`, the Change with Mus musculus [4] was -3%.

As for `CCCCc1ccc(Cc2c(C(F)(F)F)n[nH]c2O)cc1`, the Change in the assay with Mus musculus [1] is listed as -7%.

As for `CC(=O)c1ccc(Cc2c(C(F)(F)F)n[nH]c2O)cc1`, the Change with Mus musculus [1] is -19%.

For `CC(C)(C)C(=O)c1ccc(Cc2c(C(F)(F)F)n[nH]c2O)cc1`, the Change in the assay with Mus musculus [8] was -23%.

Consider `Oc1[nH]nc(C(F)(F)F)c1Cc1ccc(F)cc1`, for which the Change in the assay with Mus musculus [1] is -3%; with Mus musculus [4], -20%.

For the compound `Oc1[nH]nc(C(F)(F)F)c1Cc1ccc(OC(F)(F)F)cc1`, the Change with Mus musculus [1] is -4%.

Turning to `CCCCOc1[nH]nc(C(F)(F)F)c1Cc1ccc(CC)cc1`, the Change in the assay on Mus musculus [4] is listed as -34%.

Regarding `CSc1ccc(CC2(C)C(=O)NN=C2C(F)(F)F)cc1` (configuration not stated), the Change in the assay with Mus musculus [4] is listed as -9%.

With `CC(O)c1ccc(Cc2c(C(F)(F)F)n[nH]c2O)cc1` (configuration not stated), in the assay on Mus musculus [1], the Change is recorded as -18%.

As for `CC(C)Sc1ccc(Cc2c(C(F)(F)F)n[nH]c2O)cc1`, in the assay on Mus musculus [4], the Change is -32%.

As for `CSc1ccc(CC2(C)C(=O)N(C)N=C2C(F)(F)F)cc1` (configuration not stated), the Change with Mus musculus [4] is listed as 6%.

As for `CCc1ccc(Cc2c(OC)nn(C)c2C(F)(F)F)cc1`, the Change in the assay on Mus musculus [1] is on record as -38%.

With `CCOc1nn(CC)c(C(F)(F)F)c1Cc1ccc(SC)cc1`, the Change in the assay with Mus musculus [1] turned out to be 5%.

With `Oc1[nH]nc(C(F)(F)F)c1Cc1ccc(I)cc1`, the Change in the assay on Mus musculus [4] is -48%.

In the case of `C/C(=N\O)c1ccc(Cc2c(C(F)(F)F)n[nH]c2O)cc1`, in the assay with Mus musculus [1], the Change is reported as -28%.

Turning to `Oc1[nH]nc(C(F)(F)F)c1Cc1ccc(C(F)(C(F)(F)F)C(F)(F)F)cc1`, in the assay with Mus musculus [4], the Change is 1%.

With `CCOc1c(Cc2ccc(SC)cc2)c(C(F)(F)F)nn1CC`, in the assay with Mus musculus [1], the Change was -23%.

In the case of `CSc1ccc(Cc2c(C(F)(F)F)n(C)[nH]c2=O)cc1`, the results for the Change in the assay with Mus musculus [1] and with Mus musculus [4] were -7% and -29%, respectively.

As for `CSc1ccc(Cc2c(C)n[nH]c2O)cc1`, the Change is -36% in the assay with Mus musculus [4] and -39% with Mus musculus [6].

Turning to `Oc1[nH]nc(C(F)(F)F)c1Cc1ccc(Br)cc1`, the results for the Change in the assay with Mus musculus [1], in the assay on Mus musculus [4] and in the assay on Mus musculus [5] were -24%, -47% and -5%, respectively.

`CCc1ccc(Cc2c(C(F)(F)F)n[nH]c2OC)cc1`: the Change with Mus musculus [1] is on record as -36%.

For `CSc1ccc(Cc2c(C(F)(F)F)[nH]n(Cc3ccccc3)c2=O)cc1`, the Change with Mus musculus [4] was 10%.

As to `COc1nn(C)c(C(F)(F)F)c1Cc1ccc(SC)cc1`, the values for the Change with Mus musculus [1], in the assay with Mus musculus [4] and in the assay on Mus musculus [5] were -41%, -49% and -20%, respectively.

For the compound `CCCc1ccc(Cc2c(C(F)(F)F)n[nH]c2O)cc1`, the Change in the assay on Mus musculus [4] is on record as -44%.

Regarding `Oc1[nH]nc(C(F)(F)F)c1Cc1ccc(Cl)cc1`, the Change in the assay on Mus musculus [1] is on record as -6%.

Turning to `Oc1[nH]nc(C(F)(F)F)c1Cc1ccc(SC(F)(F)F)cc1`, the results for the Change with Mus musculus [1] and in the assay on Mus musculus [4] were 5% and -15%, respectively.

For `CC(C)(C)c1ccc(Cc2c(C(F)(F)F)n[nH]c2O)cc1`, the Change in the assay with Mus musculus [4] is -7%.

On to `C[S+]([O-])c1ccc(Cc2c(C(F)(F)F)n[nH]c2O)cc1` (configuration not stated), for which the Change was -33% with Mus musculus [1] and -25% in the assay with Mus musculus [5].

`COc1[nH]nc(C(F)(F)F)c1Cc1ccc(SC)cc1`: the Change with Mus musculus [4] was -57%; with Mus musculus [5] it was -16%.

Turning to `Oc1[nH]nc(C(F)(F)F)c1Cc1ccc(C(F)(F)F)cc1`, the Change in the assay with Mus musculus [1] is recorded as -15%.

In the case of `CSc1ccc(Cc2c(C(F)(F)F)n[nH]c2OC(C)C)cc1`, the Change with Mus musculus [4] is -40%.

As to `CSc1ccc(Cc2c(C(F)(F)F)n(C)n(C)c2=O)cc1`, in the assay on Mus musculus [4], the Change is -6%.

In the case of `Oc1[nH]nc(C(F)(F)F)c1Cc1ccc2ccccc2c1`, in the assay on Mus musculus [4], the Change is -45%.

In the case of `COc1c(Cc2ccc(SC)cc2)c(C(F)(F)F)nn1C`, the Change in the assay on Mus musculus [1] is recorded as -39%.

On to `CCCCOc1nn(CCCC)c(C(F)(F)F)c1Cc1ccc(CC)cc1`, for which the Change in the assay on Mus musculus [4] is on record as -3%.

On to `CC(C)c1ccc(Cc2c(C(F)(F)F)n[nH]c2O)cc1`, for which the Change in the assay with Mus musculus [1] is -17%.

One may read the ED50 as the dose at which the effect has come halfway, by size or by number of responders. `CSc1ccc(Cc2c(C(F)(F)F)n[nH]c2O)cc1` yielded an ED50 in the assay with Mus musculus [9] of 9.85 mg/kg. Also, the Change was -43% with Mus musculus [1]; -57% with Mus musculus [4]; -29% in the assay on Mus musculus [5]; -13% with Mus musculus [7]; -68% with Mus musculus [6].

With `CS(=O)(=O)c1ccc(Cc2c(C(F)(F)F)n[nH]c2O)cc1`, the Change in the assay with Mus musculus [1] is 2%.
